Screening results: PubChem BioAssay, several laboratories
p47phox inh – blocks human p47phox regulatory protein of NADPH oxidases; 220,000 compounds, 0.53% hits; inhibition, % at 24.7 µM; p47phox/p22phox peptide binding, fluorescence polarization, 2 h; P14598;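 active = inhibition above about 30%, limit read from the data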;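 note: 0% = p47phox with labelled peptide and 100% = labelled peptide alone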
Target sequence (P14598 whole entry, looked up): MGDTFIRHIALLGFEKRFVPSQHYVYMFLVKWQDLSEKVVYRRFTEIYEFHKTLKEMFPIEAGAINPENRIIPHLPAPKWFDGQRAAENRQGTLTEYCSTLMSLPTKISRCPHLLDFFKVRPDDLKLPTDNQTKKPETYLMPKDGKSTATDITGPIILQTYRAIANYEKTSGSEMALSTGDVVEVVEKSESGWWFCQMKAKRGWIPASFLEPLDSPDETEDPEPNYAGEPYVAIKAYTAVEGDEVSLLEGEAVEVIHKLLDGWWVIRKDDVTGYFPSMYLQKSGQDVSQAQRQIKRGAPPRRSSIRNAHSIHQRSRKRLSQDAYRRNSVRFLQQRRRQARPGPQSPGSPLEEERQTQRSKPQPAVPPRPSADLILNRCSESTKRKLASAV
ABCB1 inh – blocks JC-1 efflux by human ABCB1 transporter; P08183; CCRF-Adr cells, flow cytometry; inhibition, % at 6.6 µM; 190,000 compounds, 0.067% hits; AID 1326; in the data active = inhibition above about 40%;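 note: 0% = vehicle and 100% = reference inhibitor; higher value means more JC-1 retained so stronger ABCB1 efflux block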
HSV replic up – increases HSV replication in cells | HSV replication augmentation in cells, fold increase | maximum fold increase | 220,000 compounds, 0.005% hits; in the data active = maximum fold increase above about 1.5; inconclusive = no clear call, values can overlap the other calls; tested in PC3 cells
PKD1 kinase inh – inhibitors of human PKD1 kinase. Q15139. PKD1 kinase fluorescence polarization assay. inhibition, % (concentration not given with the values). 200,000 compounds, 0.056% hits; in the data active = inhibition above about 50%
ABCG2 inh – inhibitors of human ABCG2 transporter, ABCB1 counter-screen | inhibition, % at 6.6 µM | IgMXP3 cells, JC-1 efflux, flow cytometry | Q9UNQ0 | 190,000 compounds, 0.1% hits;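 active = inhibition above 80%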;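 note: 0% = DMSO and 100% = nicardipine control wells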
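Test system: IgMXP3 cells (ABCG2) mixed with DDAO far-red-labelled CCRF-Adr cells (ABCB1). Reagent: JC-1 transporter substrate. Compound dosing: single test compound dose, 6.6 µM final. Times: 10 min compound exposure, 25 °C. Detection: flow cytometry of retained JC-1 fluorescence. Read-out basis: efflux inhibition in percent versus controls. Controls: nicardipine and DMSO wells.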
PHOSPHO1 block – inhibitors of human PHOSPHO1 phosphatase | Q8TCT1 | recombinant PHOSPHO1, absorbance phosphatase assay | inhibition, % at 13.3 µM | 290,000 compounds, 1.1% hits; in the data active = inhibition above about 60%
Target sequence (Q8TCT1 whole entry, looked up): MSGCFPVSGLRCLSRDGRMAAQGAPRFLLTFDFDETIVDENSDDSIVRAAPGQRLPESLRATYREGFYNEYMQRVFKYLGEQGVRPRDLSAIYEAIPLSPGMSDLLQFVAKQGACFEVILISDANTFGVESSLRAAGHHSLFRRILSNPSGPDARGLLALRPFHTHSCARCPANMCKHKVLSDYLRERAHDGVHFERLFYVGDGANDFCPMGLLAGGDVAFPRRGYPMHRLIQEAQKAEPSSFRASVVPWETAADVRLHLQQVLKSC
Starred values were filed as active, the others as inactive; i = inactive; u = inconclusive; x = not tested or not shown. Compounds with a hit are over-represented: about 1.6% of the library has one in this group of screens.

SMILES | p47phox inh | ABCB1 inh | HSV replic up | PKD1 kinase inh | ABCG2 inh | PHOSPHO1 block
CCOCCCn1c(-c2ccc(Cl)cc2)n[nH]c1=S | 6 | 0 | i | 1 | 0 | 99*
Cc1cc(-c2ccccc2)nc(N(C)N)c1S(C)(=O)=O | 2 | 0 | i | 1 | 1 | 57
O=C(CCc1ccccc1O)N/N=C/c1ccc(Sc2cccc3cccnc23)o1 | -29 | 3 | i | -6 | x | 98*
O=C(NCc1n[nH]c(=S)n1-c1ccc(Br)cc1)c1ccc(S(=O)(=O)N2CCOCC2)cc1 | 0 | 2 | i | -12 | 10 | 77*
COc1ccc(CNC(=O)CN2C(=O)c3ccc([N+](=O)[O-])cc3C2=O)cc1 | x | x | x | x | x | -51
O=C(Cc1ccc(Br)cc1)N(Cc1ccccc1)c1ccccn1 | 2 | 1 | i | -2 | 4 | 63*
CCOc1cc(C2C(C(=O)c3ccc(C)cc3)=C(C(=O)OC)Nc3nnnn32)ccc1O (stereo not drawn) | -13 | 1 | 2.1* | 3 | 2 | 18
COc1ccccc1C(=O)Nc1ccnn1C1CCN(C/C=C/c2ccccc2)CC1 | x | x | x | x | x | 28
COc1ccccc1N1C(=O)CC(Sc2nccc(C)n2)C1=O (stereo not drawn) | -10 | 0 | i | 2 | 4 | -48
COC(=O)C1=C(C(=O)OC)SC(=C2C(=S)C(C)(C)N(C(=O)C(C)C)c3ccccc32)S1 | 2 | 0 | i | 2 | 0 | 80*
Cc1cc(NC(=O)CSc2nnc(-c3ccc(O)cc3)o2)no1 | -7 | x | i | x | x | 24
Cc1nccc(-c2cc(-c3ccc(Cl)cc3Cl)no2)n1 | -2 | x | i | x | x | 32
CCCCCc1cc(=O)oc2c(C(CCN3CCCC(C)C3)c3ccc4c(c3)OCO4)c(OC)cc(OC)c12 (stereo not drawn) | 33* | x | i | x | x | 31
Cc1c(C)c2ccc(OC(C)C(=O)NC3CC(C)(C)NC(C)(C)C3)cc2oc1=O (stereo not drawn) | x | x | x | x | x | 70*
Cc1cc(C(=O)CSc2nnc(Cc3ccccc3)o2)c(C)n1Cc1ccc2c(c1)OCO2 | -62 | 0 | i | -6 | 1 | 10
CC(=O)Nc1ccc(C2=NNC(=Nc3ccc(S(=O)(=O)N4CCOCC4)cc3)SC2)cc1 | -39 | x | i | x | x | 65*
COC(=O)C1CN(C(=O)COc2ccc(Cl)c(C)c2)c2ccccc2O1 (stereo not drawn) | x | x | x | x | x | 7
COc1ccc(CNCc2ccc3c(c2)OCO3)c(OC)c1OC | x | x | x | x | x | 19
N/C(=N\c1nc2c(c(=O)[nH]1)CCC2)Nc1ccccc1 | -15 | 0 | i | 2 | 5 | 9
COc1ccc(N=Cc2c(O)c3ccccc3n2C(C)=O)cc1 | 31* | x | u | x | x | 24
CCOc1ccccc1C(=O)Nc1cc(OC)ccc1OC | -7 | 3 | i | -14 | 100* | 1
O=C(NCC(=O)N1CCN(C(c2ccccc2)c2ccccc2)CC1)c1ccccc1F | x | x | x | x | x | 23
N#Cc1c2n(c(=S)n(-c3ccc(F)cc3)c1=O)CCCCC2 | x | 0 | i | -6 | -1 | 38
CCc1ccc(N2CSC3=C(C#N)C(c4cccs4)CC(=O)N3C2)cc1 (stereo not drawn) | -18 | 0 | i | -11 | -3 | 73*
COc1ccc(/C=N/Nc2nc(-c3ccc(Cl)cc3)cc(C(F)(F)F)n2)c(OC)c1 | -4 | -1 | i | 2 | -4 | -12
SMILES | p47phox inh | ABCB1 inh | HSV replic up | PKD1 kinase inh | ABCG2 inh | PHOSPHO1 block
S=c1[nH]nc(-c2ccccn2)n1/N=C/c1cccc2ccccc12 | 6 | -2 | i | -3 | -12 | 78*
CN1CCN(CCCNC(=O)CCN2C(=O)COc3ccccc32)CC1 | x | x | x | x | x | 41
COc1cc(OC)cc(C(=O)N2CCC(n3c(C)nc4cc(F)ccc43)CC2)c1 | -13 | 2 | x | 3 | 5 | -11
N#Cc1nc(-c2ccc(OCc3ccccc3)cc2)oc1N1CCC(C(N)=O)CC1 | 55* | 0 | x | 6 | 2 | 7
S=c1nc(-c2ccco2)[nH][nH]1 | -4 | 0 | i | -3 | 0 | 98*
Cc1cc(C(=O)CSc2nc3ccc(Cl)cc3[nH]2)c(C)n1C | -29 | 0 | i | -5 | 0 | 86*
CN(NC1OC(=O)c2ccccc21)c1ccc(C(F)(F)F)cc1[N+](=O)[O-] (stereo not drawn) | -2 | x | i | x | x | 38
O=c1c2c3c(sc2ncn1/N=C/c1ccc([N+](=O)[O-])o1)CCCC3 | 2 | 0 | i | 1 | 2 | 42
CCN(CC)c1ccc(NC(=O)COC(=O)c2cccs2)cc1 | 0 | 0 | x | 0 | 0 | 100*
COC(=O)c1cc(OC)c(OC)cc1NC(=O)C(C)Sc1ccc(C)cc1 (stereo not drawn) | 1 | 1 | i | -2 | 4 | 33
CCc1nn(C(C)C(=O)NC2CCCCCC2)c(=O)c2cc3occc3n12 (stereo not drawn) | x | x | x | x | x | 33
Cn1c(SCC(=O)c2ccccc2)nnc1-c1cnccn1 | -3 | 0 | i | 1 | 2 | 83*
O=C(CSc1nnc(C2CCCCC2)n1Cc1ccccc1)NCc1ccco1 | -3 | 1 | i | -1 | 0 | 76*
CCOC(=O)c1c(-c2ccc(C)o2)csc1N | -6 | 0 | i | 18 | 4 | 69*
COCCCNC(=S)NNC(=S)Nc1ccc(F)cc1F | -6 | 0 | i | -8 | 15 | 83*
CC(C)(C)NC(=O)c1ccccc1-c1nc(-c2ccccc2Cl)no1 | 43* | 1 | i | 11 | 5 | 1
Nc1c(C(=O)NC2CC2)sc2nc3c(c(-c4ccco4)c12)CC/C3=C/c1ccco1 | 8 | 1 | i | -2 | 0 | 81*
CCOc1ccccc1NC(=O)C(Sc1ccccc1)c1ccccc1 (stereo not drawn) | 53* | 1 | i | 1 | 7 | 16
COc1cccc(CSCC(=O)NCCc2ccccc2)c1OC | x | x | x | x | x | 16
O=C(NCc1ccccc1)C1CCCN(C(=O)NCc2ccccc2)C1 (stereo not drawn) | x | x | x | x | x | 22
O=C(CSc1nnc(-c2cnccn2)n1Cc1ccco1)c1ccc2ccccc2c1 | -36 | 1 | x | 1 | 12 | 86*
CCCc1[nH]nc2c1C(c1ccc(OC(=O)N3CCOCC3)cc1)C(C#N)=C(N)O2 (stereo not drawn) | 1 | 1 | i | 6 | 7 | 63*
CC(C)Sc1nc(SCC(=O)NCc2ccco2)c2c3c(sc2n1)COC(C)(C)C3 | -11 | 2 | i | -4 | 7 | -6
Cc1ccc(NC(=O)Cn2c(=S)[nH]c3ccccc32)cc1 | -14 | 0 | i | 1 | 0 | 62*
C1=C(c2ccco2)N2CCN=C2S1 | x | x | x | x | x | 29
Cc1c(/C=C(\C#N)C(=O)NCc2ccccc2)cc(C#N)n1C | x | x | x | x | x | 20
CSc1ccccc1NC(=O)C1=CC(c2ccc(C)cc2)=NS(=O)(=O)N1C | x | x | x | x | x | -14
